Results: ChEMBL document CHEMBL5543089, “Discovery of a novel, highly potent EZH2 PROTAC degrader for targeting non-canonical oncogenic functions of EZH2” (Eur J Med Chem, 2024)
The source made the active and inactive calls. No cut-off for these calls is given here.

Experiments:
[1] = target: Histone-lysine N-methyltransferase, H3 lysine-36 specific (Homo sapiens) (UniProt Q96L73); assay: Inhibition of human NSD1 assessed as methyltransferase activity using Nucleosomes as substrate at 10 uM by radioisotope based MT HotSpot assay relative to control
Method in brief: (§1)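 Radioisotope-based methyltransferase assay (MT HotSpot) run by a contract lab. Compound was tested at 10 μM against a panel of 20 methyltransferases, in duplicate. Values are means ± SD of two replicates.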

[2] = target: T1, von Hippel-Lindau disease tumor suppressor/Histone-lysine N-methyltransferase EZH2 (Homo sapiens, UniProt Q15910+P40337); assay: PROTAC activity at VHL/EZH2 degradation in human BT-549 cells assessed as protein degradation at 0.1 to 3 uM measured after 48 hrs by Western blot analysis; type: cell-based; conditions: dose 0.1-3 µM
Method in brief: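 BT549 (RPMI-1640) and MDA-MB-468 (DMEM) cells were treated for 48 h. RIPA lysates (~10 μg) were immunoblotted for EZH2 with β-actin as loading control. Blots are representative of three biological experiments.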
Target sequence in this assay (P40337 whole entry, looked up): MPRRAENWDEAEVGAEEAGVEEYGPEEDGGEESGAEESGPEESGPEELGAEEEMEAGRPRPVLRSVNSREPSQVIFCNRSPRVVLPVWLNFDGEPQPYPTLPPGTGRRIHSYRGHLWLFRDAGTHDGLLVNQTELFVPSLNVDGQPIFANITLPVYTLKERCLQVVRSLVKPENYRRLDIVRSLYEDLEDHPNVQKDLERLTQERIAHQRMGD
Target sequence in this assay (Q15910 whole entry, looked up): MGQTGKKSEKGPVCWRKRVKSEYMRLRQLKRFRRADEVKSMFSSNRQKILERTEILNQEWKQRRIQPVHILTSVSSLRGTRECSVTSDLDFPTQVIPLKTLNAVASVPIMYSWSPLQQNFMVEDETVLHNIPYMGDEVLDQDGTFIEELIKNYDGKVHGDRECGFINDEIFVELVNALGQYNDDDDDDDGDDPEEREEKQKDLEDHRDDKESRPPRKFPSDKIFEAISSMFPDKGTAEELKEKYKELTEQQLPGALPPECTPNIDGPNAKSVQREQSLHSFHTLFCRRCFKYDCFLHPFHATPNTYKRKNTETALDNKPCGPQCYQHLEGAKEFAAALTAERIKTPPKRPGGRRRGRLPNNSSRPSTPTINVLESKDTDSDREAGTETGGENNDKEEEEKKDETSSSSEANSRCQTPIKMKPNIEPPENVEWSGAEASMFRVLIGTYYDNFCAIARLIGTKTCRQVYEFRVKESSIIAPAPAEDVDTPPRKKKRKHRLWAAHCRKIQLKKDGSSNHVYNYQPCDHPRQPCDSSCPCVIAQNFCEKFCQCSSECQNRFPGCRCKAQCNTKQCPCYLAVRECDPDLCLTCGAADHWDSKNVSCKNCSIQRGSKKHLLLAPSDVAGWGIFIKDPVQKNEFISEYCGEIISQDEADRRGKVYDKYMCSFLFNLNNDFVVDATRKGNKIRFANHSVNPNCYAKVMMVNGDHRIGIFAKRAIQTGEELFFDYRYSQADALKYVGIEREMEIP

[3] = target: T1, von Hippel-Lindau disease tumor suppressor/Histone-lysine N-methyltransferase EZH2; assay: PROTAC activity at VHL/EZH2 degradation in MLLr AML cell line human EOL1 cells assessed as protein degradation at 0.5 uM measured after 24 hrs in presence of 5 uM VHL-1 by Western blot analysis; type: cell-based
Method in brief: (§2)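 EOL-1 cells were pre-treated for 2 h with MLN4924 (0.05 μM), EPZ-6438 (5 μM) or VHL-1 (5 μM), then given 0.5 μM degrader for 24 h. EZH2 was assessed by Western blot against β-actin. Blots are representative of two biological experiments.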
Target sequence in this assay (P40337 whole entry, looked up): as the sequence (P40337 whole entry, looked up) above
Target sequence in this assay (Q15910 whole entry, looked up): as the sequence (Q15910 whole entry, looked up) above

[4] = target: Histone-lysine N-methyltransferase SETD2 (Homo sapiens) (UniProt Q9BYW2); assay: Inhibition of human SETD2 assessed as methyltransferase activity using Oligo Nucleosomes as substrate at 10 uM by radioisotope based MT HotSpot assay relative to control; method in brief: as §1
[5] = target: T1, von Hippel-Lindau disease tumor suppressor/Histone-lysine N-methyltransferase EZH2; assay: PROTAC activity at VHL/EZH2 degradation in MLLr AML cell line human EOL1 cells assessed as protein degradation at 0.5 uM measured after 24 hrs in presence of 0.05 uM MLN4924 by Western blot analysis; type: cell-based; method in brief: as §2
Target sequence in this assay (P40337 whole entry, looked up): as the sequence (P40337 whole entry, looked up) above
Target sequence in this assay (Q15910 whole entry, looked up): as the sequence (Q15910 whole entry, looked up) above

[6] = target: Histone-lysine N-methyltransferase EHMT1 (Homo sapiens) (UniProt Q9H9B1); assay: Inhibition of human GLP assessed as methyltransferase activity using Histone H3 as substrate at 10 uM by radioisotope based MT HotSpot assay relative to control
Chain of Histone-lysine N-methyltransferase EHMT1 (Homo sapiens) (Q9H9B1 whole entry, looked up): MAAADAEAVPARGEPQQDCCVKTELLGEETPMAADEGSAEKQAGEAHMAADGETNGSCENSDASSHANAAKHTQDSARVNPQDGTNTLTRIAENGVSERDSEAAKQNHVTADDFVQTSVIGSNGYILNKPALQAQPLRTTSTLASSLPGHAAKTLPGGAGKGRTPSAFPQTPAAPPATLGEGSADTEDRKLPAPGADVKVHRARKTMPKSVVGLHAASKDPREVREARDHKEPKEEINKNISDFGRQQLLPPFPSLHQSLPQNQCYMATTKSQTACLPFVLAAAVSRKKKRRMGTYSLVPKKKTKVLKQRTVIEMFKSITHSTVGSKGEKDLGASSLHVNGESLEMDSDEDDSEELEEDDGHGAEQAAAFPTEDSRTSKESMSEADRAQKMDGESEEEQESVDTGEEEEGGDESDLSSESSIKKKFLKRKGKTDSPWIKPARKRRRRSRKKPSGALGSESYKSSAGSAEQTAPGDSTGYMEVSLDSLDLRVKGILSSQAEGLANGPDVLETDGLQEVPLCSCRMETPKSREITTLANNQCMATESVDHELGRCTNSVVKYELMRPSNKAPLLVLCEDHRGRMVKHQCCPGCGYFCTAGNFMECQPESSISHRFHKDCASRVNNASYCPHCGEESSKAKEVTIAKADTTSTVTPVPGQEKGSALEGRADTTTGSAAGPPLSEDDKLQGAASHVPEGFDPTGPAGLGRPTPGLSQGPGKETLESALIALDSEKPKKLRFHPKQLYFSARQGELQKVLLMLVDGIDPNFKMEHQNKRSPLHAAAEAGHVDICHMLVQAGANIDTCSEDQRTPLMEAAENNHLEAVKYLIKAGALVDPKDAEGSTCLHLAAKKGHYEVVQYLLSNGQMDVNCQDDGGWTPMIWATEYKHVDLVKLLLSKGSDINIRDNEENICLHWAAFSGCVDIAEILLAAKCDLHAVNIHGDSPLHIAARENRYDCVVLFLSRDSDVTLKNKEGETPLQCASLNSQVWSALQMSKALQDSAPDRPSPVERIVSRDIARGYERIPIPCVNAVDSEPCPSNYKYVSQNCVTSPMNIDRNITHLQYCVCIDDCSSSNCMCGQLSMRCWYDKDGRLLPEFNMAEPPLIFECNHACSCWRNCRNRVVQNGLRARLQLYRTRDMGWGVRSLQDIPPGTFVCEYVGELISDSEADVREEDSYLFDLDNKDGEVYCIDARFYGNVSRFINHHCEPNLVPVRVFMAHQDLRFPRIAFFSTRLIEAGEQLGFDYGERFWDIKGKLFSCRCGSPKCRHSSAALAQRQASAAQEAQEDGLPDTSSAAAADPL

[7] = target: T1, von Hippel-Lindau disease tumor suppressor/Histone-lysine N-methyltransferase EZH2; assay: PROTAC activity at VHL/EZH2 degradation in human RS4-11 cells assessed as protein degradation at 0.3 uM measured after 24 hrs by Western blot analysis; type: cell-based
Method in brief: (§3)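 Cells were seeded at 0.5–2 million per well and treated for 24 h, or for the stated times at 300 nM in the time course. Lysis was in RIPA with protease inhibitors; ~10 μg protein was run on SDS-PAGE and blotted to PVDF. Detection used fluorescent immunoblotting for EZH2, EED and SUZ12, with β-actin as loading control. Blots are representative of two biological experiments.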
Target sequence in this assay (P40337 whole entry, looked up): as the sequence (P40337 whole entry, looked up) above
Target sequence in this assay (Q15910 whole entry, looked up): as the sequence (Q15910 whole entry, looked up) above

Homo sapiens = species on record: Homo sapiens; assay: Inhibition of human PRMT1 assessed as methyltransferase activity using Histone H4 /H4 (1-15)-Biotin as substrate at 10 uM by radioisotope based MT HotSpot assay relative to control; method in brief: as §1
[8] = target: Protein arginine N-methyltransferase 8 (Homo sapiens) (UniProt Q9NR22); assay: Inhibition of human PRMT8 assessed as methyltransferase activity using Histone H4 as substrate at 10 uM by radioisotope based MT HotSpot assay relative to control; method in brief: as §1
Chain of Protein arginine N-methyltransferase 8 (Homo sapiens) (Q9NR22 2-394 limits assumed): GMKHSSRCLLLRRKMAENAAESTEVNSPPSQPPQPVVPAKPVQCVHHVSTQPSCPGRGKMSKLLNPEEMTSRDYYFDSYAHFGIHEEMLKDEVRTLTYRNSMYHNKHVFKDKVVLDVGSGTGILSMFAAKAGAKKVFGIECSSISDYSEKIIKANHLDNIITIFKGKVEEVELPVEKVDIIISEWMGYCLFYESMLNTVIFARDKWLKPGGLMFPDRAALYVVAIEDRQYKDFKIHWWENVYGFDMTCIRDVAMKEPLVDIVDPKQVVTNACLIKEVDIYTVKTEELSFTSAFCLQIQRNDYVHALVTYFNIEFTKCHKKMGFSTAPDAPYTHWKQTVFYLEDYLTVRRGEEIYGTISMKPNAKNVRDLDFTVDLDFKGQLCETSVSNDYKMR

[9] = target: T1, von Hippel-Lindau disease tumor suppressor/Histone-lysine N-methyltransferase EZH2; assay: PROTAC activity at VHL/EZH2 degradation in hMLLr AML cell line EOL1 cells assessed as protein degradation at 0.1 uM measured after 24 hrs by Western blot analysis; type: cell-based; method in brief: as §3
Target sequence in this assay (P40337 whole entry, looked up): as the sequence (P40337 whole entry, looked up) above
Target sequence in this assay (Q15910 whole entry, looked up): as the sequence (Q15910 whole entry, looked up) above

[10] = target: Histone-lysine N-methyltransferase EZH2 (Homo sapiens) (UniProt Q15910); assay: Inhibition of human EZH2 assessed as methyltransferase activity using Core Histone as substrate at 10 uM by radioisotope based MT HotSpot assay relative to control; method in brief: as §1
[11] = target: Histone-lysine N-methyltransferase, H3 lysine-79 specific (Homo sapiens) (UniProt Q8TEK3); assay: Inhibition of human DOT1L assessed as methyltransferase at 10 uM by radioisotope based MT HotSpot assay relative to control; method in brief: as §1
[12] = target: Histone-lysine N-methyltransferase EHMT2 (Homo sapiens) (UniProt Q96KQ7); assay: Inhibition of human G9a assessed as methyltransferase activity using Histone H3 as substrate at 10 uM by radioisotope based MT HotSpot assay relative to control; method in brief: as §1
[13] = target: Histone-lysine N-methyltransferase NSD2 (Homo sapiens) (UniProt O96028); assay: Inhibition of human NSD2 assessed as methyltransferase activity using Nucleosomes as substrate at 10 uM by radioisotope based MT HotSpot assay relative to control; method in brief: as §1
Chain of Histone-lysine N-methyltransferase NSD2 (Homo sapiens) (O96028 whole entry): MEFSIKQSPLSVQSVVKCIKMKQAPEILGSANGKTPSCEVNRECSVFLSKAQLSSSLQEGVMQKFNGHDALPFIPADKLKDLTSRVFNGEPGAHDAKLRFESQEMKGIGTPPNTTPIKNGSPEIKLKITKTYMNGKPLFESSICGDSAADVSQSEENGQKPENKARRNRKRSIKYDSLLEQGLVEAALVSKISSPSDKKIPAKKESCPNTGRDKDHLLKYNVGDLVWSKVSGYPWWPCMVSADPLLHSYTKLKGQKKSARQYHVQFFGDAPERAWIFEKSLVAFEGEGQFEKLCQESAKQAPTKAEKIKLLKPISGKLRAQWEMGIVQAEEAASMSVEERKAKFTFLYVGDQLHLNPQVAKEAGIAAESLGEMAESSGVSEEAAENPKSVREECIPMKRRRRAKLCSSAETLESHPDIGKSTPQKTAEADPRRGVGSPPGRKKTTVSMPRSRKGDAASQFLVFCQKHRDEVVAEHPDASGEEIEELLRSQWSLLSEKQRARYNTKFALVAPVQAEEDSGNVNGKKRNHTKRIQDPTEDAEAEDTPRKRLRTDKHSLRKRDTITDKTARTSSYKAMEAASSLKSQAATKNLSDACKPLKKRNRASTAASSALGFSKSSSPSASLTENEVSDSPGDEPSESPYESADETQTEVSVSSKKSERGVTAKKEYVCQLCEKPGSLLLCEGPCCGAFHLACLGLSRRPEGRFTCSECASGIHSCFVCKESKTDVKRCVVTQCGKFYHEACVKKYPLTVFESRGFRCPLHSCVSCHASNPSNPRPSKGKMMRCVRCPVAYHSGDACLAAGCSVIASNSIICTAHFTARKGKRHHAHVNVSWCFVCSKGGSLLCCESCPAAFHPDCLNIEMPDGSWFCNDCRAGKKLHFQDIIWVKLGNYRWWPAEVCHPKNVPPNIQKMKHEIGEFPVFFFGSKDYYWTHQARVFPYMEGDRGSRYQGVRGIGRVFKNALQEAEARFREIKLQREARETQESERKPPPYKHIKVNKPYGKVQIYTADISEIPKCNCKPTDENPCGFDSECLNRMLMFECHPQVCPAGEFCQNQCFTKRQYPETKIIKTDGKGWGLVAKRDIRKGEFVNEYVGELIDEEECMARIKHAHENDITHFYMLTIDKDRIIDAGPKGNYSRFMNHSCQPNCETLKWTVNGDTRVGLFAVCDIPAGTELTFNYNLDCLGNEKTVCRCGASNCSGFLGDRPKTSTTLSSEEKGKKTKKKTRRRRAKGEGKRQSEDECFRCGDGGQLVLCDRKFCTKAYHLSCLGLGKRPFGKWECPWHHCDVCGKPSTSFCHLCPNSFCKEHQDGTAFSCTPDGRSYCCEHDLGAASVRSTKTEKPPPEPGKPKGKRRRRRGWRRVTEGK

MDA-MB-468 = assay: Anti-proliferative activity against human MDA-MB-468 cells assessed as cell growth inhibition measured after 5 days incubation by CCK-8 assay; type: functional, cell-based; conditions: MDA-MB-468, 120 h
Method in brief: (§4)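 Cells plated at 3,000–10,000 per well and exposed to serial dilutions for 5 days at 37 °C. CCK-8 (1x) was added for 2–4 h, with absorbance read at 450 nm against a 690 nm reference. IC50 was taken from curve fits. Leukemia lines were grown in RPMI-1640, K562 in IMDM and MDA-MB-468 in DMEM, all with 10 % FBS. Values are means ± SD of two biological experiments (three for BT549 and MDA-MB-468).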

[14] = target: von Hippel-Lindau disease tumor suppressor/Polycomb protein SUZ12 (Homo sapiens) (UniProt Q15022+P40337); assay: PROTAC activity at VHL/SUZ12 degradation in MLLr AML cell line human EOL1 cells assessed as protein degradation at 1 to 1000 nM […] measured after 1 to 24 hrs by Western blot analysis; type: cell-based; conditions: dose 1-1000 nM, time 1-24 hrs; method in brief: as §3
[15] = target: Histone-lysine N-methyltransferase 2A (Homo sapiens) (UniProt Q03164); assay: Inhibition of human MLL1 assessed as methyltransferase activity using Nucleosomes as substrate at 10 uM by radioisotope based MT HotSpot assay relative to control; method in brief: as §1
[16] = Cmax in mouse at 50 mg/kg, ip measured after 4 hrs; type: ADME, organism-based; conditions: in vivo
MV4-11 = assay: Anti-proliferative activity against human MV4-11 cells assessed as cell viability measured after 5 days incubation by CCK-8 assay; type: functional, cell-based; conditions: MV4-11, 120 h; method in brief: as §4
[17] = target: T1, von Hippel-Lindau disease tumor suppressor/Histone-lysine N-methyltransferase EZH2; assay: PROTAC activity at VHL/EZH2 degradation in hMLLr AML cell line EOL1 cells assessed as protein degradation at 1 uM measured after 24 hrs by Western blot analysis; type: cell-based; method in brief: as §3
Target sequence in this assay (P40337 whole entry, looked up): as the sequence (P40337 whole entry, looked up) above
Target sequence in this assay (Q15910 whole entry, looked up): as the sequence (Q15910 whole entry, looked up) above

[18] = Plasma concentration in mouse at 50 mg/kg, ip measured after 9 hrs; conditions: in vivo
[19] = target: T1, von Hippel-Lindau disease tumor suppressor/Histone-lysine N-methyltransferase EZH2; assay: PROTAC activity at VHL/EZH2 degradation in hMLLr AML cell line EOL1 cells assessed as protein degradation measured after 24 hrs by Western blot analysis; type: cell-based; method in brief: as §3
[20] = target: T1, von Hippel-Lindau disease tumor suppressor/Histone-lysine N-methyltransferase EZH2; assay: PROTAC activity at VHL/EZH2 degradation in MLLr AML cell line human EOL1 cells assessed as protein degradation at 0.1 uM measured after 24 hrs by Western blot analysis; type: cell-based; method in brief: as §3

- inhibition [1]: < 50%
- Activity [2]: Active
- Activity [3]: inactive
- inhibition [4]: < 50%
- Activity [5]: inactive
- inhibition [6]: < 50%
- Activity [7]: Active
- inhibition (Homo sapiens): < 50%
- inhibition [8]: < 50%
- Activity [9]: 100%
- inhibition [10]: Active
- inhibition [11]: < 50%
- inhibition [12]: < 50%
- inhibition [13]: < 50%
- IC50 (MDA-MB-468): 450 nM
- Activity [14]: Active
- inhibition [15]: < 50%
- Cmax [16]: 3.9 µM
- IC50 (MV4-11): 170 nM
- Activity [17]: 100%
- plasma concentration [18]: Stable
- DC50 [19]: 34.4 nM
- Activity [20]: 100%
Compound: CCN(c1cc(-c2ccc(CN3CCN(CCC(=O)NCCCCCCCCCCC(=O)N[C@H](C(=O)N4C[C@H](O)C[C@H]4C(=O)NCc4ccc(-c5scnc5C)cc4)C(C)(C)C)CC3)cc2)cc(C(=O)NCc2c(C)cc(C)[nH]c2=O)c1C)C1CCOCC1
